From PubChem
Rows were chosen to be rich in hits. Some 1.2% of all compounds tested hit in one or more screens of this group.
PfGluPho inh = PfG6PD (Plasmodium falciparum) enzyme inhibition. PfGluPho enzyme, NADPH resazurin-diaphorase fluorescence. inhibition, % at 20 µM. 350,000 compounds, 0.78% hits;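 active = inhibition reaching at least a set limit at 20 µM in the primary screen, cut at about 59% in these data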;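 note: 0% = DMSO wells with substrate and 100% = DMSO wells lacking glucose-6-phosphate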
Diaphorase inh = inhibits diaphorase or chemically oxidizes, flagging diaphorase assay artifacts; diaphorase resazurin-to-resorufin fluorescence, NADH, 16 min; bacterial (C. kluyveri) enzyme, not human; inhibition, % at 20 µM; 190,000 compounds, 0.69% hits;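 active = primary screen inhibition at 20 µM above a set limit, cut at about 50% in these data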;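 note: plate controls were DMSO with full reaction for no effect and wells lacking NADH for full effect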
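material = Clostridium kluyveri diaphorase enzyme | amount = 0.14 U/mL diaphorase, enzyme working solution | schedule = incubation 16 min, room temperature | detection = fluorescence of resorufin formed from resazurin, Ex 544/Em 590 nm | benchmarks = positive control minus NADH, DMSO neutral control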
G6PDH CS = L. mesenteroides G6PDH inhibition counter-screen | 200,000 compounds, 0.12% hits | AID 1020 | Purified L. mesenteroides G6PDH, diaphorase/resazurin coupled fluorescence, 45 min | inhibition, % at 5 µM; in the data active = inhibition above about 50%
HKDC1 inhibitor = HKDC1 (human) hexokinase inhibition; inhibition, % at 20 µM; recombinant HKDC1, G6PDH/diaphorase resazurin coupled fluorescence; AID 493160; Q2TB90; 340,000 compounds, 0.16% hits;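 active = inhibition above about 35% when tested at 20 µM, limit read from the data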;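 note: plate controls were DMSO wells with enzyme for no effect and DMSO wells lacking enzyme for full effect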
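Assay system: in-house recombinant HK5 (HKDC1) enzyme. Input: HKDC1 at 5 µg/mL. Medium: Tris pH 8.0 buffer with MgCl2, Tween-20, BSA, BME. Dosing: single 20 µM dose. Schedule: 90 min reaction incubation at room temperature, dark. Signal: resazurin-to-resorufin fluorescence via G6PDH and diaphorase coupling, 525/613 nm. Controls: DMSO-enzyme wells negative, buffer-substituted wells positive.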
HKDC1 act conf2 = HKDC1 (human) activation, single-dose confirmed; shares compounds with HKDC1 inhibitor; recombinant HKDC1, G6PDH/diaphorase resazurin fluorescence; active compounds read low; inhibition, % at 20 µM; 740 compounds, 14% hits;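 active = inhibition at or below a set negative limit, negative inhibition meaning the enzyme was activated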
PfGluPho conf = PfG6PD inhibition, single-dose confirmed; shares compounds with PfGluPho inh; recombinant PfGluPho, NADPH-diaphorase-resazurin fluorescence; inhibition, % at 20 µM; 2,400 compounds, 34% hits;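 active = inhibition of at least 50% at 20 µM in any single replicate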;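 note: 0% = DMSO with substrate and 100% = DMSO lacking glucose-6-phosphate substrate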
Diaphorase 10uM = inhibits diaphorase or oxidizes, flagging false PfG6PD hits; shares compounds with PfGluPho inh; diaphorase-coupled resazurin reduction, fluorescence, NADPH 10 uM; inhibition, % at 20 µM; 820 compounds, 39% hits; AID 504862;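 active = average inhibition reaching 50% or more with the compound at 20 µM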;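 note: resorufin red fluorescence formed as diaphorase reduces resazurin using NADPH; 0% = DMSO with enzyme and 100% = DMSO without enzyme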
Diaphorase 30uM = inhibits diaphorase or oxidizes, flagging false PfG6PD hits | shares compounds with PfGluPho inh | Diaphorase/resazurin coupled assay, resorufin fluorescence, 30 uM NADPH | inhibition, % at 20 µM | 820 compounds, 29% hits;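 active = inhibition averaging 50% or more, tested at 20 µM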;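 note: 0% = DMSO with enzyme and 100% = DMSO wells lacking diaphorase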
* = called active by the depositor; ! = a repeat was not active.

Results for O=C(O)c1ccc(S(=O)(=O)c2ccc3c(c2)C(=O)N(c2ccc(O)cc2)C3=O)cc1 ?
PfGluPho inh: -5; HKDC1 inhibitor: -10

Results for COc1ccccc1N(C)S(=O)(=O)c1ccc(C(=O)NCc2ccccc2CN2CCCC2)cc1 ?
PfGluPho inh: 0; HKDC1 inhibitor: -2

Results for COC(=O)CCC(=O)OC1(C)C(=O)C2=CN(C3CCCC3)C(c3ccc(OC)cc3)=CC2=C(Br)C1=O (centres undefined) ?
PfGluPho inh: 70*; HKDC1 inhibitor: 38*; HKDC1 act conf2: 12; PfGluPho conf: 67*; Diaphorase 10uM: 56*; Diaphorase 30uM: 51*

What do the screens show for `Cc1[nH]c2ccccc2c1C1=CC(=O)C=CC1=O`?
PfGluPho inh: 129*; HKDC1 inhibitor: 58*; HKDC1 act conf2: 53; PfGluPho conf: 114*; Diaphorase 10uM: 93*; Diaphorase 30uM: 53*

How did O=[N+]([O-])c1ccc(COc2ccc(CN3CCOCC3)cc2)cc1 do in these assays?
PfGluPho inh: -4; HKDC1 inhibitor: 1

How did N#Cc1ccc(C(=O)Nc2cccc3ccccc23)c(F)c1 do in these assays?
PfGluPho inh: 6; HKDC1 inhibitor: -4

How did O=C(CSc1nncs1)NNC(=O)c1ccco1 do in these assays?
PfGluPho inh: 8; HKDC1 inhibitor: -5

What do the screens show for `Cc1ccc(-c2ccc(/C=C3\C(=O)ON=C3c3ccccc3)o2)c([N+](=O)[O-])c1`?
PfGluPho inh: 70*; Diaphorase inh: 27; G6PDH CS: 7; HKDC1 inhibitor: 43*; HKDC1 act conf2: 10; PfGluPho conf: 5

What do the screens show for `CC1COCC(C)N1C1=C(Cl)C(=O)c2ccccc2C1=O` (centres undefined)?
PfGluPho inh: 75*; HKDC1 inhibitor: 38*; HKDC1 act conf2: 43; PfGluPho conf: 64*; Diaphorase 10uM: 28; Diaphorase 30uM: 24

What do the screens show for `COC(=O)c1ccc(NCc2c(O)ccc(O)c2Br)cc1Cl`?
PfGluPho inh: 104*; HKDC1 inhibitor: 45*; HKDC1 act conf2: 21; PfGluPho conf: 39

Results for C[c-]1[c-](C)[c-](C)[c-](C)[c-]1C.[Fe].c1cc2nccc(N3CCCC3)[c-]2c1 (centres undefined) ?
PfGluPho inh: 85*; HKDC1 inhibitor: 49*!; HKDC1 act conf2: -2; PfGluPho conf: 66*!; Diaphorase 10uM: 15; Diaphorase 30uM: 11

What do the screens show for `Cc1c(Cc2ccccc2)sc(NC(=O)Cc2ccccc2)c1C(N)=O`?
PfGluPho inh: 54; HKDC1 inhibitor: -52; HKDC1 act conf2: -7

What do the screens show for `CCOC(=O)c1sc2nc(N3CCCC3)c3c(c2c1N)CC(C)(C)OC3`?
PfGluPho inh: -3; Diaphorase inh: 15; G6PDH CS: 4; HKDC1 inhibitor: 2

How did O=C(Nc1cc(S(=O)(=O)N2CCOCC2)ccc1N1CCCCC1)c1ccccc1Br do in these assays?
PfGluPho inh: 68*; HKDC1 inhibitor: -8; PfGluPho conf: -7

How did O=C(c1ccccc1)c1n[nH]c(-c2ccccc2)cc1=O do in these assays?
PfGluPho inh: -3; Diaphorase inh: 6; G6PDH CS: 3; HKDC1 inhibitor: -42; HKDC1 act conf2: 16

How did COc1ccc2[nH]c(=O)c(CNc3cccc(C)c3)cc2c1 do in these assays?
PfGluPho inh: 69*; Diaphorase inh: 40; G6PDH CS: 42; HKDC1 inhibitor: 20; PfGluPho conf: -2

Results for CN1CCN(C2=C(Cl)C(=O)c3ccccc3C2=O)CC1 ?
PfGluPho inh: 107*; HKDC1 inhibitor: 44*; HKDC1 act conf2: 33; PfGluPho conf: 75*; Diaphorase 10uM: 74*; Diaphorase 30uM: 77*

Results for Cc1ccc(N=Cc2cc(Cc3ccccc3Cl)cc([N+](=O)[O-])c2O)c(O)c1 ?
PfGluPho inh: 58; Diaphorase inh: 17; G6PDH CS: 47; HKDC1 inhibitor: 30; HKDC1 act conf2: 30

Results for Cc1ccc(C(=O)Nc2nnc(S(=O)(=O)N3CCCCCC3)s2)cc1 ?
PfGluPho inh: 68*; HKDC1 inhibitor: -1; PfGluPho conf: 6

How did CCn1c(=S)sc2c(=O)n(-c3ccccc3)c(=S)[nH]c21 do in these assays?
PfGluPho inh: 28; Diaphorase inh: 31; G6PDH CS: -4; HKDC1 inhibitor: 1

What do the screens show for `CCN(CC(=O)Nc1ccc2c(c1)OCCO2)C(=O)c1ccc(C(F)(F)F)cc1`?
PfGluPho inh: 1; HKDC1 inhibitor: 1

What do the screens show for `c1ccc(CCc2nn3c(-c4ccncc4)nnc3s2)cc1`?
PfGluPho inh: 35; Diaphorase inh: -4; G6PDH CS: 20; HKDC1 inhibitor: -11

What do the screens show for `CCN(CC)c1ccc(NC(=O)c2ccc(=O)[nH]c2)cc1S(=O)(=O)Nc1ccccc1OC`?
PfGluPho inh: 62*; Diaphorase inh: 32; G6PDH CS: 10; HKDC1 inhibitor: 0; PfGluPho conf: 41

What do the screens show for `CCN1CCN(C(=O)c2cc3c(=O)n4ccccc4nc3s2)CC1`?
PfGluPho inh: -7; HKDC1 inhibitor: -4

What do the screens show for `COc1cc(N=c2ssnc2Cl)cc(OC)c1`?
PfGluPho inh: 78*; Diaphorase inh: 27; G6PDH CS: 22; HKDC1 inhibitor: -51; HKDC1 act conf2: -33; PfGluPho conf: 65*; Diaphorase 10uM: -34; Diaphorase 30uM: -23

What do the screens show for `COc1ccc(-c2csc(/C(C#N)=C\c3ccc(O)c([N+](=O)[O-])c3)n2)cc1OC`?
PfGluPho inh: -25; HKDC1 inhibitor: 17

What do the screens show for `O=C1C=C(N2CCOCC2)c2ccccc2C1=O`?
PfGluPho inh: 71*; HKDC1 inhibitor: 77*; HKDC1 act conf2: 79; PfGluPho conf: 54*; Diaphorase 10uM: 73*; Diaphorase 30uM: 83*

Results for COc1ccc(Cl)cc1NC(=O)CN(C(=O)c1ccco1)C1CCCCC1 ?
PfGluPho inh: 63*; Diaphorase inh: 13; G6PDH CS: 12; HKDC1 inhibitor: -1; PfGluPho conf: 31

What do the screens show for `CN(CC(=O)Nc1ccccc1C(=O)NC1CC1)Cc1ccco1`?
PfGluPho inh: 5; HKDC1 inhibitor: -8
